Source: ChEMBL document CHEMBL4251549, “Design, synthesis and biological evaluation of nitrogen-containing macrocyclic bisbibenzyl derivatives as potent anticancer agents by targeting the lysosome” (Eur J Med Chem, 2017)
Where a name gives a salt, the structure may show the parent alone.

Experiments:
Type in all cases: functional, cell-based
A549 = experiment: Antiproliferative activity in human A549 cells after 48 hrs by MTT assay; settings: A549, 48 h
Outline: (§1)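 Cells exposed to compound for 48 h. Viability read by MTT, with absorbance of the solubilised MTT product at 570 nm. IC50 derived from at least three independent experiments.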

MCF7 = experiment: Antiproliferative activity in human MCF7 cells after 48 hrs by MTT assay; settings: MCF7, 48 h; outline: as §1
K562 = experiment: Antiproliferative activity in human K562 cells after 48 hrs by MTT assay; settings: K562, 48 h; outline: as §1

Structure (SMILES) | IC50 (A549) | IC50 (MCF7) | IC50 (K562)
CN(C)c1cc2cc(c1O)Oc1ccc(cc1)CCc1cccc(O)c1-c1ccc(cc1O)CC2 | > 20 µM | > 20 µM | > 20 µM
Oc1ccc2cc1Oc1ccc(cc1)CCc1ccc(CN3CCOCC3)c(O)c1-c1ccc(cc1O)CC2 | > 20 µM | > 20 µM | > 20 µM
Oc1ccc2cc1Oc1ccc(cc1)CCc1cccc(OCCCN3CCCC3)c1-c1ccc(cc1O)CC2 | 4.53 µM | 3.68 µM | 2.94 µM
Oc1ccc2cc1Oc1ccc(cc1)CCc1cccc(OCCN3CCCC3)c1-c1ccc(cc1O)CC2 | 2.02 µM | 2.42 µM | 2.22 µM
CN(C)CCCOc1ccc2cc1Oc1ccc(cc1)CCc1cccc(OCCCN(C)C)c1-c1ccc(cc1OCCCN(C)C)CC2 | 1.44 µM | 3.05 µM | 2.5 µM
COCCN(CCOC)Cc1cc2cc(c1O)Oc1ccc(cc1)CCc1ccc(CN(CCOC)CCOC)c(O)c1-c1ccc(cc1O)CC2 | > 20 µM | > 20 µM | > 20 µM
c1cc2c(c(OCCN3CCCC3)c1)-c1ccc(cc1OCCN1CCCC1)CCc1ccc(OCCN3CCCC3)c(c1)Oc1ccc(cc1)CC2 | 1.04 µM | 0.88 µM | 1.79 µM
Oc1cc2ccc1-c1c(ccc(CN3CCCCC3)c1O)CCc1ccc(cc1)Oc1cc(cc(CN3CCCCC3)c1O)CC2 | 4.85 µM | 2.04 µM | 0.66 µM
CN(CCO)Cc1cc2cc(c1O)Oc1ccc(cc1)CCc1ccc(CN(C)CCO)c(O)c1-c1ccc(cc1O)CC2 | 5.21 µM | 6 µM | 5.67 µM
CN(CCO)Cc1ccc2c(c1O)-c1ccc(cc1O)CCc1ccc(O)c(c1)Oc1ccc(cc1)CC2 | 9.07 µM | 8.28 µM | 9.19 µM
c1cc2c(c(OCCN3CCCCC3)c1)-c1ccc(cc1OCCN1CCCCC1)CCc1ccc(OCCN3CCCCC3)c(c1)Oc1ccc(cc1)CC2 | 0.97 µM | 0.24 µM | 0.56 µM
CC(=O)Nc1cc2cc(c1OC(C)=O)Oc1ccc(cc1)CCc1cccc(OC(C)=O)c1-c1ccc(cc1OC(C)=O)CC2 | > 20 µM | > 20 µM | > 20 µM
CCCCN(CCCC)Cc1cc2cc(c1O)Oc1ccc(cc1)CCc1ccc(CN(CCCC)CCCC)c(O)c1-c1ccc(cc1O)CC2 | > 20 µM | > 20 µM | > 20 µM
Oc1ccc2cc1Oc1ccc(cc1)CCc1ccc(CN3CCCCC3)c(O)c1-c1ccc(cc1O)CC2 | 7.12 µM | 5.07 µM | 5.88 µM
Oc1cc2ccc1-c1c(ccc(CN3CCSCC3)c1O)CCc1ccc(cc1)Oc1cc(cc(CN3CCSCC3)c1O)CC2 | 10.2 µM | 9.25 µM | 8.35 µM
CCCCN(CCCC)Cc1ccc2c(c1O)-c1ccc(cc1O)CCc1ccc(O)c(c1)Oc1ccc(cc1)CC2 | > 20 µM | > 20 µM | > 20 µM
Oc1ccc2cc1Oc1ccc(cc1)CCc1ccc(CN3CCN(Cc4ccccc4)CC3)c(O)c1-c1ccc(cc1O)CC2 | > 20 µM | > 20 µM | > 20 µM
c1cc2c(c(OCCCN3CCCC3)c1)-c1ccc(cc1OCCCN1CCCC1)CCc1ccc(OCCCN3CCCC3)c(c1)Oc1ccc(cc1)CC2 | 1.67 µM | 2.12 µM | 2.13 µM
CN(C)Cc1cc2cc(c1O)Oc1ccc(cc1)CCc1ccc(CN(C)C)c(O)c1-c1ccc(cc1O)CC2 | 4.81 µM | 4.22 µM | 2.84 µM
COCCN(CCOC)Cc1ccc2c(c1O)-c1ccc(cc1O)CCc1ccc(O)c(c1)Oc1ccc(cc1)CC2 | > 20 µM | > 20 µM | > 20 µM
CCN(CC)CCOc1ccc2cc1Oc1ccc(cc1)CCc1cccc(OCCN(CC)CC)c1-c1ccc(cc1OCCN(CC)CC)CC2 | 0.78 µM | 0.56 µM | 0.65 µM
COc1ccc(N2CCN(Cc3cc4cc(c3O)Oc3ccc(cc3)CCc3ccc(CN5CCN(c6ccc(OC)cc6)CC5)c(O)c3-c3ccc(cc3O)CC4)CC2)cc1 | > 20 µM | > 20 µM | > 20 µM
CCN(CC)Cc1cc2cc(c1O)Oc1ccc(cc1)CCc1ccc(CN(CC)CC)c(O)c1-c1ccc(cc1O)CC2 | 3.78 µM | 1.05 µM | 1.86 µM
CN1CCN(Cc2ccc3c(c2O)-c2ccc(cc2O)CCc2ccc(O)c(c2)Oc2ccc(cc2)CC3)CC1 | 5.59 µM | 6.02 µM | 3.31 µM

Structure (SMILES) | IC50 (A549) | IC50 (MCF7) | IC50 (K562)
c1cc2c(c(OCCN3CCOCC3)c1)-c1ccc(cc1OCCN1CCOCC1)CCc1ccc(OCCN3CCOCC3)c(c1)Oc1ccc(cc1)CC2 | 5.23 µM | 4.19 µM | 3.43 µM
CN1CCN(Cc2cc3cc(c2O)Oc2ccc(cc2)CCc2ccc(CN4CCN(C)CC4)c(O)c2-c2ccc(cc2O)CC3)CC1 | 2.16 µM | 2.89 µM | 3.32 µM
CCN(CC)Cc1ccc2c(c1O)-c1ccc(cc1O)CCc1ccc(O)c(c1)Oc1ccc(cc1)CC2 | 5.74 µM | 7.59 µM | 7.86 µM
Oc1ccc2cc1Oc1ccc(cc1)CCc1ccc(CN3CCC(O)CC3)c(O)c1-c1ccc(cc1O)CC2 | 5.74 µM | 9.05 µM | 7.07 µM
CC(C)(C)OC(=O)N1CCN(Cc2cc3cc(c2O)Oc2ccc(cc2)CCc2ccc(CN4CCN(C(=O)OC(C)(C)C)CC4)c(O)c2-c2ccc(cc2O)CC3)CC1 | > 20 µM | > 20 µM | > 20 µM
Oc1ccc2cc1Oc1ccc(cc1)CCc1cccc(OCCN3CCCCC3)c1-c1ccc(cc1O)CC2 | 2.13 µM | 2.49 µM | 2.31 µM
CN(C)CCOc1cccc2c1-c1ccc(cc1O)CCc1ccc(O)c(c1)Oc1ccc(cc1)CC2 | 1.3 µM | 2.38 µM | 1.56 µM
Nc1cc2cc(c1O)Oc1ccc(cc1)CCc1cccc(O)c1-c1ccc(cc1O)CC2 | > 20 µM | > 20 µM | > 20 µM
Oc1ccc2cc1Oc1ccc(cc1)CCc1ccc(CN3CCSCC3)c(O)c1-c1ccc(cc1O)CC2 | 16.3 µM | 15.8 µM | 13.4 µM
CN(C)CCCOc1cccc2c1-c1ccc(cc1O)CCc1ccc(O)c(c1)Oc1ccc(cc1)CC2 | 1.99 µM | 3.25 µM | 2.61 µM
Oc1cc2ccc1-c1c(ccc(CN3CCC(O)CC3)c1O)CCc1ccc(cc1)Oc1cc(cc(CN3CCC(O)CC3)c1O)CC2 | 3.26 µM | 3.95 µM | 2.56 µM
CCN(CC)CCOc1cccc2c1-c1ccc(cc1O)CCc1ccc(O)c(c1)Oc1ccc(cc1)CC2 | 1.87 µM | 2.73 µM | 2.23 µM
Oc1ccc2cc1Oc1ccc(cc1)CCc1cccc(OCCN3CCOCC3)c1-c1ccc(cc1O)CC2 | 7.49 µM | 5.02 µM | 10.1 µM
Oc1cc2ccc1-c1c(ccc(CN3CCN(Cc4ccccc4)CC3)c1O)CCc1ccc(cc1)Oc1cc(cc(CN3CCN(Cc4ccccc4)CC3)c1O)CC2 | > 20 µM | > 20 µM | > 20 µM
Oc1ccc2cc1Oc1ccc(cc1)CCc1ccc(CN3CCCC3)c(O)c1-c1ccc(cc1O)CC2 | 2.26 µM | 2.41 µM | 4.82 µM
O=[N+]([O-])c1cc2cc(c1O)Oc1ccc(cc1)CCc1cccc(O)c1-c1ccc(cc1O)CC2 | > 20 µM | > 20 µM | > 20 µM
COc1ccc(N2CCN(Cc3ccc4c(c3O)-c3ccc(cc3O)CCc3ccc(O)c(c3)Oc3ccc(cc3)CC4)CC2)cc1 | > 20 µM | > 20 µM | > 20 µM
CC(C)(C)OC(=O)N1CCN(Cc2ccc3c(c2O)-c2ccc(cc2O)CCc2ccc(O)c(c2)Oc2ccc(cc2)CC3)CC1 | > 20 µM | > 20 µM | > 20 µM
COc1cccc2c1C(=O)c1c(O)c3c(c(O)c1C2=O)C[C@@](O)(C(=O)CO)C[C@@H]3O[C@H]1C[C@H](N)[C@H](O)[C@H](C)O1 [DOXORUBICIN HYDROCHLORIDE] | 1.45 µM | 2.3 µM | 0.61 µM
Oc1ccc2cc1Oc1ccc(cc1)CCc1cccc(OCCN3CCCCCC3)c1-c1ccc(cc1O)CC2 | 2.98 µM | 3.03 µM | 2.73 µM
c1cc2c(c(OCCN3CCCCCC3)c1)-c1ccc(cc1OCCN1CCCCCC1)CCc1ccc(OCCN3CCCCCC3)c(c1)Oc1ccc(cc1)CC2 | 0.53 µM | 0.66 µM | 0.26 µM
Oc1cc2ccc1-c1c(ccc(CN3CCOCC3)c1O)CCc1ccc(cc1)Oc1cc(cc(CN3CCOCC3)c1O)CC2 | > 20 µM | > 20 µM | > 20 µM
CC(=O)Nc1cc2cc(c1O)Oc1ccc(cc1)CCc1cccc(O)c1-c1ccc(cc1O)CC2 | > 20 µM | > 20 µM | > 20 µM
